{"source": "ChEMBL document CHEMBL3813598", "about": "“Development of hydroxy-based sphingosine kinase inhibitors and anti-inflammation in dextran sodium sulfate induced colitis in mice” (Bioorg Med Chem, 2016)", "key": {"Sphingosine kinase 2 [1]": {"target": "T1, Sphingosine kinase 2 (Homo sapiens, UniProt Q9NRA0)", "T1 sequence (Q9NRA0 whole entry)": "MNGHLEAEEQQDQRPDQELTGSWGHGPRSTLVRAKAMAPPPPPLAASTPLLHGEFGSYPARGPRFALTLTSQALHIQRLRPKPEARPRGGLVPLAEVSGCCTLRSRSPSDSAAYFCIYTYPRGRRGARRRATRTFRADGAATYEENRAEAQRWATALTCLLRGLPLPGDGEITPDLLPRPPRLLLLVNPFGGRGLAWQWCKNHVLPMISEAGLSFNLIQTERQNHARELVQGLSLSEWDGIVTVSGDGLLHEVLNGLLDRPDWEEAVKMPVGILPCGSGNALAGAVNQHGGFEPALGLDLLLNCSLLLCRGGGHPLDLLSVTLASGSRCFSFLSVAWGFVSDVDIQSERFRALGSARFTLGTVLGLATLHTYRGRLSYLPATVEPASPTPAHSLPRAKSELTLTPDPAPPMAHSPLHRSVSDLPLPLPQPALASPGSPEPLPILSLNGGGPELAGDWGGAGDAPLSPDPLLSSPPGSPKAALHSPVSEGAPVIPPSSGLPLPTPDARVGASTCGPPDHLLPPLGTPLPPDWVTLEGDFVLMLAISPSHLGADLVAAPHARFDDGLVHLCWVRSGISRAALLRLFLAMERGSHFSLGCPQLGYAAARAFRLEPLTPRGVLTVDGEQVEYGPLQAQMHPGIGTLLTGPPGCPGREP", "test": "Inhibition of GST-tagged full length human recombinant SPHK2 expressed in baculovirus using sphingosine as substrate preincubated for 10 mins measured after 1 hr by ADP-quest assay", "summary_of_the_method": "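Human recombinant SphK1 or SphK2 with sphingosine substrate and ATP, tested in 384-well format. Enzyme was preincubated with compound for 10 min, then the reaction ran at 28 °C for 1 h. ADP Quest reagents A and B were added for 30 min at room temperature. Fluorescence was read at Ex 530/Em 590 nm. Values are mean of n = 3 in triplicate.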"}, "Sphingosine kinase 1 [2]": {"target": "T2, Sphingosine kinase 1 (Homo sapiens, UniProt Q9NYA1)", "T2 sequence (Q9NYA1 whole entry)": "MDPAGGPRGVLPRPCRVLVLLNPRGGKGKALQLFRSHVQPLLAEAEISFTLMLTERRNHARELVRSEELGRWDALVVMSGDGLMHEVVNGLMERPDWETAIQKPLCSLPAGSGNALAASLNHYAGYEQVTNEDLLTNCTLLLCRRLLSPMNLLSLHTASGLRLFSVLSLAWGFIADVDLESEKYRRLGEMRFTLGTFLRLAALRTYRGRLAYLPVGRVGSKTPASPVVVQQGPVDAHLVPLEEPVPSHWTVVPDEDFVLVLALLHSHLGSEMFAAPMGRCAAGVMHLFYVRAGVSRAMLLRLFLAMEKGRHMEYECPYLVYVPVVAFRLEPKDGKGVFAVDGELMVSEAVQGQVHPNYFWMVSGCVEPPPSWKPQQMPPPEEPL", "test": "Inhibition of GST-tagged full length human recombinant SPHK1 expressed in baculovirus using sphingosine as substrate preincubated for 10 mins measured after 1 hr by ADP-quest assay"}, "Sphingosine kinase 1 [3]": {"target": "T2, Sphingosine kinase 1", "test": "Inhibition of His-tagged full length human recombinant SPHK1 expressed in baculovirus infected fall armyworm Sf9 cell expression system using sphingosine as substrate by ADP-quest assay"}, "Sphingosine kinase 2 [4]": {"target": "T1, Sphingosine kinase 2", "test": "Inhibition of His-tagged full length human recombinant SPHK2 expressed in baculovirus infected fall armyworm Sf9 cell expression system using sphingosine as substrate by ADP-quest assay"}}, "data": [{"smiles": "O=C(N/N=C/c1ccc(OCc2ccc(C(F)(F)F)cc2)cc1)c1cc(O)c(O)c(O)c1", "values": [{"measurement": "IC50", "setting": "Sphingosine kinase 2 [1]", "result": 15.6, "unit": "µM"}, {"measurement": "IC50", "setting": "Sphingosine kinase 1 [2]", "result": 37.4, "unit": "µM"}]}, {"smiles": "O=C(N/N=C/c1ccc(OCc2ccccc2C(F)(F)F)cc1)c1cc(O)c(O)c(O)c1", "values": [{"measurement": "IC50", "setting": "Sphingosine kinase 2 [1]", "result": 15.1, "unit": "µM"}, {"measurement": "IC50", "setting": "Sphingosine kinase 1 [2]", "result": 15, "unit": "µM"}]}, {"smiles": "O=C(NCc1ccc(O)c(O)c1)C12CC3CC(C1)CC(c1ccc(Cl)cc1)(C3)C2", "values": [{"measurement": "Ki", "setting": "Sphingosine kinase 1 [3]", "result": 3.2, "unit": "µM"}, {"measurement": "Ki", "setting": "Sphingosine kinase 2 [4]", "result": 4.2, "unit": "µM"}]}, {"smiles": "O=C(N/N=C/c1cccc(OCc2cccc(F)c2)c1)c1cc(O)c(O)c(O)c1", "values": [{"measurement": "IC50", "setting": "Sphingosine kinase 2 [1]", "result": "> 100", "unit": "µM"}, {"measurement": "IC50", "setting": "Sphingosine kinase 1 [2]", "result": "> 100", "unit": "µM"}]}, {"smiles": "O=C(N/N=C/c1cccc(OCc2ccc(C(F)(F)F)cc2)c1)c1cc(O)c(O)c(O)c1", "values": [{"measurement": "IC50", "setting": "Sphingosine kinase 2 [1]", "result": 22.1, "unit": "µM"}, {"measurement": "IC50", "setting": "Sphingosine kinase 1 [2]", "result": 16.3, "unit": "µM"}]}, {"smiles": "O=C(N/N=C/c1ccc(OCc2ccccc2)cc1)c1cc(O)c(O)c(O)c1", "values": [{"measurement": "IC50", "setting": "Sphingosine kinase 2 [1]", "result": 28.5, "unit": "µM"}, {"measurement": "IC50", "setting": "Sphingosine kinase 1 [2]", "result": 22, "unit": "µM"}]}, {"smiles": "O=C(N/N=C/c1cccc(OCc2ccccc2C(F)(F)F)c1)c1ccc(O)c(O)c1", "values": [{"measurement": "IC50", "setting": "Sphingosine kinase 2 [1]", "result": 13.8, "unit": "µM"}, {"measurement": "IC50", "setting": "Sphingosine kinase 1 [2]", "result": 15.5, "unit": "µM"}]}, {"smiles": "O=C(N/N=C/c1cccc(OCc2ccc(F)cc2)c1)c1cc(O)c(O)c(O)c1", "values": [{"measurement": "IC50", "setting": "Sphingosine kinase 2 [1]", "result": "> 100", "unit": "µM"}, {"measurement": "IC50", "setting": "Sphingosine kinase 1 [2]", "result": "> 100", "unit": "µM"}]}, {"smiles": "COc1cccc(COc2ccc(/C=N/NC(=O)c3ccc(O)cc3)cc2)c1", "values": [{"measurement": "IC50", "setting": "Sphingosine kinase 2 [1]", "result": "> 100", "unit": "µM"}, {"measurement": "IC50", "setting": "Sphingosine kinase 1 [2]", "result": "> 100", "unit": "µM"}]}, {"smiles": "Cc1ccccc1COc1cccc(/C=N/NC(=O)c2cc(O)c(O)c(O)c2)c1", "values": [{"measurement": "IC50", "setting": "Sphingosine kinase 2 [1]", "result": 81.2, "unit": "µM"}, {"measurement": "IC50", "setting": "Sphingosine kinase 1 [2]", "result": 63.2, "unit": "µM"}]}, {"smiles": "COc1cccc(COc2cccc(/C=N/NC(=O)c3ccc(O)cc3)c2)c1", "values": [{"measurement": "IC50", "setting": "Sphingosine kinase 2 [1]", "result": "> 100", "unit": "µM"}, {"measurement": "IC50", "setting": "Sphingosine kinase 1 [2]", "result": "> 100", "unit": "µM"}]}, {"smiles": "N#Cc1cccc(COc2ccc(/C=N/NC(=O)c3cc(O)c(O)c(O)c3)cc2)c1", "values": [{"measurement": "IC50", "setting": "Sphingosine kinase 2 [1]", "result": 22.6, "unit": "µM"}, {"measurement": "IC50", "setting": "Sphingosine kinase 1 [2]", "result": 45.8, "unit": "µM"}]}, {"smiles": "O=C(N/N=C/c1cccc(OCc2ccccc2C(F)(F)F)c1)c1cccc(O)c1", "values": [{"measurement": "IC50", "setting": "Sphingosine kinase 2 [1]", "result": "> 100", "unit": "µM"}, {"measurement": "IC50", "setting": "Sphingosine kinase 1 [2]", "result": "> 100", "unit": "µM"}]}, {"smiles": "Cc1ccc(COc2cccc(/C=N/NC(=O)c3cc(O)c(O)c(O)c3)c2)cc1", "values": [{"measurement": "IC50", "setting": "Sphingosine kinase 2 [1]", "result": 65.4, "unit": "µM"}, {"measurement": "IC50", "setting": "Sphingosine kinase 1 [2]", "result": 45.8, "unit": "µM"}]}, {"smiles": "O=C(N/N=C/c1cccc(OCc2ccccc2C(F)(F)F)c1)c1cc(O)cc(O)c1", "values": [{"measurement": "IC50", "setting": "Sphingosine kinase 2 [1]", "result": "> 100", "unit": "µM"}, {"measurement": "IC50", "setting": "Sphingosine kinase 1 [2]", "result": "> 100", "unit": "µM"}]}, {"smiles": "COc1cccc(COc2cccc(/C=N/NC(=O)c3cc(O)cc(O)c3)c2)c1", "values": [{"measurement": "IC50", "setting": "Sphingosine kinase 2 [1]", "result": "> 100", "unit": "µM"}, {"measurement": "IC50", "setting": "Sphingosine kinase 1 [2]", "result": "> 100", "unit": "µM"}]}, {"smiles": "COc1ccccc1COc1ccc(/C=N/NC(=O)c2cc(O)c(O)c(O)c2)cc1", "values": [{"measurement": "IC50", "setting": "Sphingosine kinase 2 [1]", "result": 26.6, "unit": "µM"}, {"measurement": "IC50", "setting": "Sphingosine kinase 1 [2]", "result": 18.4, "unit": "µM"}]}, {"smiles": "CCCCCCCCCCCCC/C=C/[C@@H](O)[C@H](CO)N(C)C", "note": "[DIMETHYLSPINGOSINE]", "values": [{"measurement": "IC50", "setting": "Sphingosine kinase 2 [1]", "result": 26.3, "unit": "µM"}]}, {"smiles": "N#Cc1ccccc1COc1cccc(/C=N/NC(=O)c2cc(O)c(O)c(O)c2)c1", "values": [{"measurement": "IC50", "setting": "Sphingosine kinase 2 [1]", "result": 68.6, "unit": "µM"}, {"measurement": "IC50", "setting": "Sphingosine kinase 1 [2]", "result": 45.4, "unit": "µM"}]}, {"smiles": "COc1cccc(COc2cccc(/C=N/NC(=O)c3ccc(O)c(O)c3)c2)c1", "values": [{"measurement": "IC50", "setting": "Sphingosine kinase 2 [1]", "result": 4.6, "unit": "µM"}, {"measurement": "IC50", "setting": "Sphingosine kinase 1 [2]", "result": 5, "unit": "µM"}]}, {"smiles": "COc1ccc(COc2cccc(/C=N/NC(=O)c3cc(O)c(O)c(O)c3)c2)cc1", "values": [{"measurement": "IC50", "setting": "Sphingosine kinase 2 [1]", "result": "> 100", "unit": "µM"}, {"measurement": "IC50", "setting": "Sphingosine kinase 1 [2]", "result": "> 100", "unit": "µM"}]}, {"smiles": "O=C(N/N=C/c1ccc(OCc2ccccc2C(F)(F)F)cc1)c1ccc(O)cc1", "values": [{"measurement": "IC50", "setting": "Sphingosine kinase 2 [1]", "result": "> 100", "unit": "µM"}, {"measurement": "IC50", "setting": "Sphingosine kinase 1 [2]", "result": "> 100", "unit": "µM"}]}, {"smiles": "O=C(N/N=C/c1cccc(OCc2cccc3ccccc23)c1)c1cc(O)c(O)c(O)c1", "values": [{"measurement": "IC50", "setting": "Sphingosine kinase 2 [1]", "result": 40.6, "unit": "µM"}, {"measurement": "IC50", "setting": "Sphingosine kinase 1 [2]", "result": 31.3, "unit": "µM"}]}, {"smiles": "O=C(N/N=C/c1cccc(OCc2ccccc2)c1)c1cc(O)c(O)c(O)c1", "values": [{"measurement": "IC50", "setting": "Sphingosine kinase 2 [1]", "result": 26.3, "unit": "µM"}, {"measurement": "IC50", "setting": "Sphingosine kinase 1 [2]", "result": 40.2, "unit": "µM"}]}, {"smiles": "O=C(N/N=C/c1ccc(OCc2ccccc2C(F)(F)F)cc1)c1cc(O)cc(O)c1", "values": [{"measurement": "IC50", "setting": "Sphingosine kinase 2 [1]", "result": "> 100", "unit": "µM"}, {"measurement": "IC50", "setting": "Sphingosine kinase 1 [2]", "result": "> 100", "unit": "µM"}]}, {"smiles": "N#Cc1ccc(COc2ccc(/C=N/NC(=O)c3cc(O)c(O)c(O)c3)cc2)cc1", "values": [{"measurement": "IC50", "setting": "Sphingosine kinase 2 [1]", "result": 17.8, "unit": "µM"}, {"measurement": "IC50", "setting": "Sphingosine kinase 1 [2]", "result": 27.7, "unit": "µM"}]}]}
